Test results: PMC8634121 (Brain, 2021)

What was measured:
mouse DRG neurons = assay: Axon degeneration assay after axotomy in mouse DRG cultures; type: cell-based; conditions: 3 h pulse at 10 µM, compound removed, axotomy immediately; examined 16-72 h
Outline: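 Embryonic day 13.5 C57BL/6J mouse DRGs were trypsin/EDTA-dissociated (37°C, 15 min) and spot-plated at 5000 cells/well on poly-D-lysine/laminin in Neurobasal/B27 with NGF, uridine and fluorodeoxyuridine. At DIV 6–7, cultures got a 3 h pulse of test compound at 10 µM (from 10 mM DMSO stock; […] DMSO final). Compound was rinsed out, […]. Axons were manually cut with a micro-blade, then PFA-fixed and immunostained.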

[1] = target: T1, SAM-TIR protein (human SARM1) (Homo sapiens, UniProt Q6SZW1); assay: Washout assay with plate-bound SAM-TIR; type: biochemical; conditions: 2 h treatment, plates rinsed, assayed 60 min after removal of compound
T1 sequence (Q6SZW1 408-700): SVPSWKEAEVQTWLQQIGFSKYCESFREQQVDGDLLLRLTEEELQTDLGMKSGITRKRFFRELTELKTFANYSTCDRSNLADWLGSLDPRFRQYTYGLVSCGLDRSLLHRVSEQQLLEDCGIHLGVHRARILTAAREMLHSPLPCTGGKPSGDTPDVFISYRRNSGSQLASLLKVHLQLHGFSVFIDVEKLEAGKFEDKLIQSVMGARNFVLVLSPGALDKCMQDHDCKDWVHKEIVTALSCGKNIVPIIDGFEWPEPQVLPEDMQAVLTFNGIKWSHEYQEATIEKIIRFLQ
Outline: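 SAM-TIR lysate (30 µg/ml total protein) was captured via its Strep-tag on Strep-Tactin XT plates, and unbound material was rinsed off. Bound enzyme was exposed to test compound for 2 h, rinsed, then held in assay solution without NAD+ for 0, 10 or 60 min. Wells were rinsed again, and activity was started by adding NAD+. A reversible reference inhibitor was run alongside.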

Ic1cccc2cnccc12 [DSRM-3716]
axonal protection after compound removal (mouse DRG neurons): completely lost | SARM1 inhibition after compound removal [1]: Substantial loss of inhibition
